In general, Ki refers to a measure of affinity in units of concentration, obtained from inhibition or displacement. Low values mean tighter binding, high ones weaker binding. For orientation: EC50 means the midpoint of the concentration-response curve. A higher EC50 goes with a less potent agent.

One series deals with Cannabinoid receptor 1 (Homo sapiens, UniProt P21554). The series is described as follows: Displacement of [3H]CP-55940 from human CB1 receptor expressed in CHO cells. It counts as cell-based. The method in brief:
(§1)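 Ki values are geometric means of at least three separate determinations. Selectivity is expressed as the ratio of the CB1 Ki to the CB2 Ki.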
(Displacement assays read how much labelled ligand stays bound in the presence of the test substance.)

Series [1] addresses T1, Cannabinoid receptor 2 (Homo sapiens, UniProt P34972). The series is described as follows: Displacement of [3H]CP-55940 from human CB2 receptor expressed in CHO cells. The format is cell-based. The method in brief:
as §1

Series [2] has as its target T1, Cannabinoid receptor 2. The series is described as follows: Agonist activity at human CB2 receptor expressed in CHO cells by [35S]GTPgammaS binding assay. It counts as functional, cell-based. In short, it runs like this: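 [35S]GTPγS binding with membranes from transfected CHO cells expressing CB2. EC50 values are geometric means of at least three separate determinations.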
Background: GTPγS is a poorly hydrolysed GTP analogue; its binding reports G protein activation.

Series [3] can be described thus: Metabolic stability in rat liver microsomes after 30 mins. The format is ADME, Microsome. As to conditions: read-out: Stability. In short, it runs like this:
(§2)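 Compounds incubated with liver microsomes for 30 min. Read-out is percent of parent compound remaining.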
For orientation: Microsomes from liver hold many membrane-bound enzymes, among them those of drug oxidation.

Series [4] in a line: Metabolic stability in human liver microsomes after 30 mins. As to conditions: read-out: Stability. The format is ADME, Microsome. In short, it runs like this:
as §2

The species entered for a further series is Homo sapiens. The series can be described thus: Selectivity ratio, Ki for human CB1 receptor to Ki for human CB2 receptor. In short, it runs like this:
as §1

In series [5] the test system is Mus musculus. The series is described as follows: Antiallodynic activity in mouse hind paw incision model of post-operative pain assessed as hind paw withdrawal threshold at 10 mg/kg, ip. The format is functional, organism-based. Details: dose 10 mg/kg.
The subject of series [6] is Mus musculus. The series is described as follows: Antiallodynic activity in mouse hind paw incision model of post-operative pain assessed as hind paw withdrawal threshold at 3 mg/kg, ip. The format is functional, organism-based. Details: dose 3 mg/kg.
Series [7] has as its system Mus musculus. The series is described as follows: Antiallodynic activity in po dosed mouse hind paw incision model of post-operative pain assessed as hind paw withdrawal threshold. It counts as functional, organism-based.
The test system of series [8] is Mus musculus. The series can be described thus: Toxicity in mouse hind paw incision model assessed as behavioral effects at 10 mg/kg, ip. It counts as organism-based. Set-up: dose 10 mg/kg, route intraperitoneal. As to conditions: in vivo.
The test system of series [9] is Mus musculus. The series is described as follows: Toxicity in mouse hind paw incision model assessed as behavioral effects at 3 mg/kg, ip. It counts as organism-based. Set-up: dose 3 mg/kg, route intraperitoneal. As to conditions: in vivo.

Entries after “also recorded” stand apart in the source; their conditions may differ. Activity calls are given as the source filed them.

Sequence of Cannabinoid receptor 1 (P21554 whole entry): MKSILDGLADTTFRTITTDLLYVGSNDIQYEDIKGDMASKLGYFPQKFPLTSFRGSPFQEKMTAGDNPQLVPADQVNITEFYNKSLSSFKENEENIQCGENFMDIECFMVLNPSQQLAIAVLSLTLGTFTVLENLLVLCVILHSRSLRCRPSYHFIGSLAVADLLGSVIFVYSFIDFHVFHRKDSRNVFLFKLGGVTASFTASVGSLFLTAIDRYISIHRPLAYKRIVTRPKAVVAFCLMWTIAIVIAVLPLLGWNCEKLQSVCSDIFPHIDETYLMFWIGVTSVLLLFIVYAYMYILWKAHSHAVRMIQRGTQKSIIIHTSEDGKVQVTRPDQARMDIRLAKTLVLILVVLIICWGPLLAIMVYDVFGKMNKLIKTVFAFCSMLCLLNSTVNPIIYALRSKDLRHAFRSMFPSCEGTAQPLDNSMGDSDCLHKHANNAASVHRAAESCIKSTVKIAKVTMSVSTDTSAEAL
T1 sequence (P34972 whole entry): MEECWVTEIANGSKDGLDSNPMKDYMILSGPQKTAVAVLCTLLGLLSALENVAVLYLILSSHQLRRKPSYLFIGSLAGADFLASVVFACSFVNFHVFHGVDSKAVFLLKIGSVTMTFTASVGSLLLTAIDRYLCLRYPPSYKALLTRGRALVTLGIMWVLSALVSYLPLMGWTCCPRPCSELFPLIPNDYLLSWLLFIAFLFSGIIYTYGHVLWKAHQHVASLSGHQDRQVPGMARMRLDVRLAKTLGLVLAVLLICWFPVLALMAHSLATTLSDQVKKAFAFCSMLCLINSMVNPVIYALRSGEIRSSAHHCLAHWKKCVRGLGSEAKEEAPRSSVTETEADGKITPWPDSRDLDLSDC

On to `CC(C(=O)Nc1ccc2c(c1)C(N1CCOCC1)CCC2)(C(F)(F)F)C(F)(F)F` (single isomer, unassigned; enantiomer 2), for which the figures for the Ki on Cannabinoid receptor 1 and on Cannabinoid receptor 2 [1] were greater than 5 µM and 0.12 µM, respectively. Besides, at Cannabinoid receptor 2 [2], the EC50 came out at 0.072 µM.
Take `Cc1cc(C)c(NC(=O)C2CCCCC2C)cc1CN1CCOCC1` (configuration not stated): the Activity on Cannabinoid receptor 1 came out at 14%. This molecule also had a Ki on Cannabinoid receptor 2 [1] of 0.44 µM. Besides, the midpoint of the response at Cannabinoid receptor 2 [2], the EC50, lay at 0.59 µM. Also, the remaining at 0.5 h in [3] amounted to 67%; in series [4], 49%.
Turning to `Cc1ccc(C(=O)NC2C(C)(C)[C@@H]3CC[C@@]2(C)C3)cc1CCC(=O)N1CCOCC1` (some centres not stated), the Ki at Cannabinoid receptor 1 turned out to be 1.7 µM; at Cannabinoid receptor 2 [1] it was 0.083 µM. Also, the Ratio Ki in the series filed under Homo sapiens is 20.
In the case of `Cc1cc(NC(=O)C2CCCCC2C)cc(CN2CCOCC2)c1C` (configuration not stated), the Ki at Cannabinoid receptor 1 is 0.54 µM; on Cannabinoid receptor 2 [1], 0.0086 µM. In addition, the EC50 on Cannabinoid receptor 2 [2] turned out to be 0.021 µM. For the same molecule, the remaining at 0.5 h in [3] turned out to be 1%; in series [4], 32%. Also, the Ratio Ki in the series filed under Homo sapiens was 63.
`CCC(C)(C)C(=O)Nc1cc(CN2CCOCC2)c(C)cc1C` gave an Activity on Cannabinoid receptor 1 of 18%. On Cannabinoid receptor 2 [1], this molecule displayed a Ki of 0.53 µM. The EC50 at Cannabinoid receptor 2 [2] stood at 0.5 µM. Also, the values for the remaining at 0.5 h in series [3] and in [4] were 42% and 61%, respectively.
As to `Cc1ccc(NC(=O)C2CCCCC2C)cc1CN1CCOCC1` (configuration not stated), the inhibitory constant (Ki) turned out to be 1.6 µM on Cannabinoid receptor 1 and 0.07 µM at Cannabinoid receptor 2 [1]. This molecule returned an EC50 at Cannabinoid receptor 2 [2] of 0.076 µM. For the same molecule, the remaining at 0.5 h amounted to 2.2% in series [3] and 38% in series [4]. The Ratio Ki in the series listed under Homo sapiens was determined as 23.
Consider `Cc1ccc(C(=O)NC2C(C)(C)[C@@H]3CC[C@@]2(C)C3)cc1CCN1CCOCC1` (some centres not stated), for which the Ki on Cannabinoid receptor 1 is 1.4 µM; at Cannabinoid receptor 2 [1] it was 0.045 µM. In addition, the response on Cannabinoid receptor 2 [2] was half-maximal at 0.064 µM (EC50). Also, in the series filed under Homo sapiens, the Ratio Ki stood at 31.
`CCC(C)(C)C(=O)Nc1cc(CN2CCOCC2)c(C)cc1F` gave an Activity at Cannabinoid receptor 1 of 10%. The same molecule came in with a Ki on Cannabinoid receptor 2 [1] of 0.12 µM. Also, the EC50 at Cannabinoid receptor 2 [2] turned out to be 0.2 µM. Besides, the remaining at 0.5 h in series [3] was determined as 20%; in series [4], 57%.
With `Cc1ccc(C(=O)NC2C(C)(C)[C@@H]3CC[C@@]2(C)C3)cc1CN1CCOCC1` (some centres not stated), the values for the Ki on Cannabinoid receptor 1 and at Cannabinoid receptor 2 [1] were 1.1 µM and 0.019 µM, respectively. Also, the EC50 at Cannabinoid receptor 2 [2] is 0.042 µM. Besides, in the series filed under Homo sapiens, the Ratio Ki worked out at 58.
Turning to `Cc1ccc(C(=O)NC2C3(C)CCC(C3)C2(C)C)cc1CC(=O)N1CCOCC1` (configuration not stated), the figures for the Ki on Cannabinoid receptor 1 and at Cannabinoid receptor 2 [1] were 3.9 µM and 0.7 µM, respectively. Further, in the series listed under Homo sapiens, the Ratio Ki was 5.6.
For `Cc1ccc(C(=O)NC2C(C)(C)[C@@H]3CC[C@@]2(C)C3)cc1N1CCOCC1` (some centres not stated) the same measures were 9 µM, 0.3 µM and 30.
As for `Cc1ccc(C(=O)NC2C(C)(C)[C@@H]3CC[C@@]2(C)C3)cc1CCCN1CCOCC1` (some centres not stated), the Ki stood at 2.1 µM at Cannabinoid receptor 1 and 0.062 µM at Cannabinoid receptor 2 [1]. The molecule also gave an EC50 on Cannabinoid receptor 2 [2] of 0.11 µM. Further, the Ratio Ki in the series listed under Homo sapiens was determined as 34.
`Cc1ccc(NC(=O)C(C)(C(F)(F)F)C(F)(F)F)cc1CN1CCOCC1`: the Ki came out at 6.3 µM on Cannabinoid receptor 1 and 0.016 µM at Cannabinoid receptor 2 [1]. Besides, on Cannabinoid receptor 2 [2], the EC50 was 0.014 µM. Further, the remaining at 0.5 h in [3] was 0.9%; in [4] it was 42%. Besides, in the series listed under Homo sapiens, the Ratio Ki is 390.
The molecule `CCC(C)(C)C(=O)Nc1ccc(C)c(CN2CCOCC2)c1` had an Activity at Cannabinoid receptor 1 of 4%. Moreover, the affinity on Cannabinoid receptor 2 [1], expressed as Ki, was 0.12 µM. The molecule also displayed an EC50 at Cannabinoid receptor 2 [2] of 0.11 µM. For the same molecule, the remaining at 0.5 h is 29% in series [3] and 56% in series [4].
As for `Cc1ccc(C(=O)NC2C(C)(C)[C@@H]3CC[C@@]2(C)C3)cc1C(=O)N1CCOCC1` (some centres not stated), the Ki at Cannabinoid receptor 1 was greater than 5 µM; on Cannabinoid receptor 2 [1], 1.2 µM. The remaining at 0.5 h in [3] was 26%.
As for `Cc1c(CN2CCOCC2)cc(NC(=O)C2CCCCC2C)cc1C(F)(F)F` (configuration not stated), the Ki at Cannabinoid receptor 1 was determined as 0.11 µM; at Cannabinoid receptor 2 [1], 0.017 µM. For the same molecule, on Cannabinoid receptor 2 [2], a half-maximal response (EC50) required 0.042 µM. Also, the remaining at 0.5 h in series [3] and in series [4] was 2% in each case. In addition, the Ratio Ki in the series listed under Homo sapiens was determined as 6.5.
As to `CC(C(=O)Nc1ccc2c(c1)C(N1CCOCC1)CCC2)(C(F)(F)F)C(F)(F)F` (stereo in doubt; 43), the Ki was determined as 3.4 µM at Cannabinoid receptor 1 and 0.01 µM on Cannabinoid receptor 2 [1]. For the same molecule, the EC50 at Cannabinoid receptor 2 [2] came out at 0.041 µM.
`Cc1cc(NC(=O)C(C)(C(F)(F)F)C(F)(F)F)cc(CN2CCOCC2)c1C`: the Ki at Cannabinoid receptor 1 is 0.5 µM; on Cannabinoid receptor 2 [1], 0.0027 µM. At Cannabinoid receptor 2 [2], the response was half-maximal at 0.0055 µM (EC50). Further, the values for the remaining at 0.5 h in series [3] and in series [4] were 3.1% and 31%, respectively. Besides, the outcome in the series with Mus musculus [5] and in the series on Mus musculus [6] was Active. Besides, the Ratio Ki in the series listed under Homo sapiens turned out to be 190. In addition, the outcome in the series with Mus musculus [7] was inactive. Also, the Activity result in the series on Mus musculus [8] is “Non-toxic; also recorded: Not Active”.
Regarding `CC(C(=O)Nc1ccc2c(c1)C(N1CCOCC1)CCC2)(C(F)(F)F)C(F)(F)F` (single isomer, unassigned), the Ki on Cannabinoid receptor 1 was 1.3 µM; at Cannabinoid receptor 2 [1] it was 0.0023 µM. In addition, it took 0.0036 µM to reach a half-maximal effect on Cannabinoid receptor 2 [2] (EC50).
`Cc1cc(F)c(NC(=O)C2CCCCC2C)cc1CN1CCOCC1` (configuration not stated) yielded an Activity on Cannabinoid receptor 1 of 31%. At Cannabinoid receptor 2 [1], this molecule displayed a Ki of 0.037 µM. For the same molecule, the midpoint of the response at Cannabinoid receptor 2 [2], the EC50, lay at 0.049 µM. The figures for the remaining at 0.5 h in [3] and in series [4] were 15% and 36%, respectively.
Take `CN1CC[C@]23c4c5ccc(O)c4O[C@H]2[C@@H](O)C=C[C@H]3[C@H]1C5` [MORPHINE]: in the series with Mus musculus [9], the Activity entry is recorded as “Not Active”.
In the case of `Cc1ccc(C(=O)NC2C(C)(C)[C@@H]3CC[C@@]2(C)C3)cc1S(=O)(=O)N1CCOCC1` (some centres not stated), the Ki amounted to 0.13 µM at Cannabinoid receptor 1 and 0.0039 µM at Cannabinoid receptor 2 [1]. Further, the EC50 on Cannabinoid receptor 2 [2] stood at 0.0066 µM. The Ratio Ki in the series listed under Homo sapiens was determined as 31.

These data come from ChEMBL document CHEMBL1155343, “Discovery of N-(3-(morpholinomethyl)-phenyl)-amides as potent and selective CB2 agonists” (Bioorg Med Chem Lett, 2009).
